Assay outcomes (PubChem)
proCasp3 act = activators of human procaspase-3 D3A mutant, primary screen, biochemical, absorbance, PC-3 D3A mutant, single concentration; recombinant procaspase-3 D3A, Ac-DEVD-pNA absorbance 405 nm; activation, % at 8.5 µM; 330,000 compounds, 0.11% hits;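 active means activation above the mean of all tested compounds plus 3 SD, cut at about 21% in these data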;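 further: 0% = DMSO alone and 100% = DMSO wells spiked with extra 5 µM PC-3 D3A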
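Evaluation: percent activation relative to control range; Material: Procaspase-3 D3A mutant, all three cleavage aspartates alanine; Compound: single dose, 8.5 µM nominal compound, 0.8% DMSO; Replication: one well per compound; Signal: absorbance at 405 nm, 0 and 120 min; Schedule: 1 h preincubation plus 2 h reaction at 25 °C.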
Neddyl block = inhibitors of cullin neddylation, primary screen, biochemical, TR-FRET, uHTS, NAE and Ubc12. 360,000 compounds, 0.58% hits. calls only at 25 µM; in the data active means inhibition above about 36%
KLK7 zymogen act = proKLK7 zymogen activators, primary screen, biochemical, fluorescence intensity. AID 652039, 2013. Kallikrein-7 (Homo sapiens), P49862. purified proKLK7, EDANS-DABCYL substrate fluorescence; 100% is mature enzyme control, 0% vehicle. activation, % at 7 µM. 370,000 compounds, 0.9% hits;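 active means activation above the mean of all tested compounds plus 3 SD, computed per campaign excluding outliers beyond control limits, cut at about 13% in these data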
Target sequence (P49862 whole entry, looked up): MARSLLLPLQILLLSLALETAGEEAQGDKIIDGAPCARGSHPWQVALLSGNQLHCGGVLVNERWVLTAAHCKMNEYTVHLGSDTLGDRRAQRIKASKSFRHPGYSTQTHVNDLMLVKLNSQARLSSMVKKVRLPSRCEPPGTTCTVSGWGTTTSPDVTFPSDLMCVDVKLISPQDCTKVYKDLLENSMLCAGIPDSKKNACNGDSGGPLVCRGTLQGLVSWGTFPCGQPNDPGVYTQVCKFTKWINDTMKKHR
proCasp7 act = procaspase-7 activators, primary screen, counter-screen for procaspase-3 activator project, biochemical, absorbance, HTS, human; recombinant procaspase-7, Ac-DEVD-pNA absorbance 405 nm; D23A/D198A/D206A triple mutant, cannot self-cleave; scale: DMSO 0, 5 µM enzyme 100; 330,000 compounds, 0.093% hits; activation, % at 8.5 µM;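 active means percent activation above the screen-wide mean plus 3 SD, cut at about 25% in these data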
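Material: Procaspase-7 triple mutant (PC-7 D3A) | Quantity: 2 µM procaspase-7 mutant as dispensed | Reagent: DEVD-pNA substrate | Times: 1 h preincubation, 2 h reaction | Technique: 405 nm absorbance of p-nitroaniline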
Neddyl inh conf = blockade of NEDD8 conjugation to cullin – biochemical, TR-FRET, single concentration, confirmation | TR-FRET cullin neddylation biochemical assay | AID 652217, 2013 | calls only at 25 µM | 1,800 compounds, 13% hits | shares compounds with Neddyl block; in the data active means inhibition above about 40%;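 further: neddylation substrate is the cullin 1 ring ligase complex with SKP2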
* hit, by the source's call; i = inactive; . = no result given; + = active, no number. This is a sample that favours compounds with a hit; in the whole collection about 1.6% have one here.

SMILES	proCasp3 act	Neddyl block	KLK7 zymogen act	proCasp7 act	Neddyl inh conf
COc1ccc(-c2nc3c(n2O)CCC/C3=N\O)cc1	-4	+	6	6	i
COCCOC(=O)c1cc(C(=O)c2cc(F)ccc2O)coc1=N	-3	+	-1	-10	i
Cc1cccc(-n2ncc3c(NCc4ccccn4)ncnc32)c1	4	+	0	10	i
CCN1CCCC1CNC(=O)c1ccc2c(=O)n(CCOC)c(=O)[nH]c2c1 (stereo not given)	4	+	-12	5	i
CC(=O)OC(C)[C@H]1CC[C@H]2[C@@H]3CC[C@H]4C[C@@H](OC(C)=O)CC[C@]4(C)C3=CC[C@]12C (stereo not given in full)	5	i	1	4	.
COc1cc(CNC23CC4CC(CC(C4)C2)C3)ccc1OCc1ccccc1	-1	i	0	5	.
CC(C)CN1C(=O)C[C@@]2(C(=O)N(C)c3ccc(NC(=O)c4cc(F)ccc4F)cc32)C1c1ccccc1 (stereo not given in full)	.	.	0	.	.
Cc1c(C(=O)Nc2ccc(S(N)(=O)=O)cc2)oc2ccc(Cl)cc12	0	+	0	-1	i
COc1ccc(N2CCc3c(C)nc4c(OC)cc(OC)cc4c32)c(OC)c1	3	+	6	-11	i
O=C(N/N=C/c1ccc2cccnc2c1)c1nc2ccccc2c(=O)[nH]1	1	+	0	3	i
Cc1cc(=O)oc2c(C)c(OC3CCCCC3=O)ccc12 (stereo not given)	8	+	0	0	+
Cc1ccc(S(=O)(=O)Nc2ccc(-c3cn4ccc(C)cc4n3)cc2)cc1	11	+	-22	5	i
COc1cc(/C=N/NC(=O)c2nnn(-c3nonc3N)c2-c2cccs2)ccc1O	15	i	0	3	.
COc1ccc(-c2nn(-c3ccccc3)cc2/C=N/Nc2ccc(Cl)c(C(=O)O)c2)cc1OC	-1	+	1	-7	i
CN(C)CCCNc1c2c(nc3cc(-c4cccc(F)c4)nn13)CCC2	9	+	3	7	i
O=C(N/N=C/c1nn(-c2ccccc2)cc1-c1ccccc1)c1ccncc1	-13	+	0	5	i
COc1cc2oc(=O)ccc2c(OC)c1CC(O)C(C)(C)O (stereo not given)	3	i	2	2	.
COC(=O)c1sc(-c2ccccc2)cc1NC(=O)C1CC1	5	i	-1	6	.
C=CCn1cc(-c2cccc(Cl)c2)cc(C#N)c1=O	7	+	4	-3	i
O=C(N/N=C/c1ccccc1)c1ccc(CN2C(=O)c3cccc4cccc2c34)cc1	-5	.	-67	-4	.
COC(=O)c1sc2nc3c(cc2c1N)COC(C)(C)C3	-10	+	-1	-5	+
C=CCN1C(=O)/C(=C\c2ccc(Oc3nc(N4CCOCC4)nc(N4CCOCC4)n3)c(OC)c2)SC1=S	-5	i	0	-6	.
COc1ccc(NC(=O)c2c[nH]c(=O)n(-c3ccc(C)c(C)c3)c2=O)c(OC)c1	.	+	0	.	i
O=C(COC(=O)c1cc([N+](=O)[O-])ccc1N1CCOCC1)Nc1cccc(F)c1	-5	i	0	-10	.
Cc1onc(-c2ccccc2)c1C(=O)Nc1ccc2c(C)cc(=O)oc2c1	3	+	-13	6	i
SMILES	proCasp3 act	Neddyl block	KLK7 zymogen act	proCasp7 act	Neddyl inh conf
O=C(OCc1cn(Cc2ccccc2C(F)(F)F)nn1)N1CCOCC1	.	.	1	.	.
FC(F)(F)c1cccc(Nc2cc(-c3ccccc3)nc3ncnn23)c1	1	i	0	9	.
COc1cc(OC)cc(-c2cc3ccccc3c(=O)o2)c1	5	i	0	-2	.
O=C(c1ccc(C#Cc2ccccc2)o1)N1CCN(c2ccccn2)CC1	-1	i	0	-2	.
COc1cccc(/C=N/NC(=O)c2cc3c(OC)cccc3[nH]2)c1OC	-4	+	0	0	i
Cc1cc(/C=N/NC(=O)c2ccncc2)c(C)n1-c1ccccc1	1	i	0	-13	.
